Test [1] concerns the target SRSF protein kinase 1 (Homo sapiens) (UniProt Q96SB4). Briefly: Inhibition of human SRPK1 (2 to end residues) at 1 uM using RSRSRSRSRSRSRSR as substrate measured after 40 mins in presence of [gamma33P]ATP by scintillation counting method relative to control. Put shortly:
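Single-point inhibition at 1 µM was measured in the Eurofins KinaseProfiler panel. Values are the mean of two independent experiments.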

Test [2] has as its target Phosphatidylinositol 4-phosphate 3-kinase C2 domain-containing subunit alpha (Homo sapiens) (UniProt O00443). Briefly: Inhibition of recombinant human PI3KC2alpha (299 to end residues) at 1 uM using phosphatidylinositol as substrate measured after 40 mins by HTRF assay relative to control. A general note: In TR-FRET formats the signal depends on donor and acceptor labels being close together.

Test [3] addresses CDK6/cyclin D3 (Homo sapiens) (UniProt P30281+Q00534). Briefly: Inhibition of recombinant full-length human CDK6/cyclinD3 at 500 nM using histone H1 as substrate measured after 40 mins in presence of [gamma33P]ATP by scintillation counting method relative to control. Format: protein-complex assay. Put shortly:
(§1)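 Percent inhibition of kinase activity at a single compound concentration, measured by the outsourced Eurofins KinaseProfiler panel. Values are the mean of two independent experiments.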

In test [4] the test system is Dual specificity protein kinase TTK (Homo sapiens), P33981 [S389A]. Briefly: Inhibition of recombinant full-length human TTK S389A mutant at 1 uM using MBP as substrate measured after 40 mins in presence of [gamma33P]ATP by scintillation counting method relative to control.
The next test relates to A549. Briefly: Downregulation of OCT4 in human A549 cells at 0.25 to 1 uM by Western blot analysis. The class given is functional, cell-based. In general terms: In western blotting, separated proteins are transferred to a membrane and probed.
Test [5] addresses Ephrin type-B receptor 4 (Homo sapiens) (UniProt P54760). The test is described as follows: Inhibition of recombinant human EphB4 (561 to end residues) at 1 uM using poly(Glu, Tyr) 4:1 as substrate measured after 40 mins in presence of [gamma33P]ATP by scintillation counting method relative to control.
The subject of test [6] is Tyrosine-protein kinase Blk (Homo sapiens), P51451 [UNDEFINED MUTATION]. The test is described as follows: Inhibition of full-length recombinant human BLK M287V mutant at 1 uM using poly(Glu, Tyr) 4:1 as substrate measured after 40 mins in presence of [gamma33P]ATP by scintillation counting method relative to control. In a few lines: as §1
The target of test [7] is NT-3 growth factor receptor (Homo sapiens) (UniProt Q16288). Briefly: Inhibition of recombinant human TrkC (510 to end residues) at 1 uM using GEEPLYWSFPAKKK as substrate measured after 40 mins in presence of [gamma33P]ATP by scintillation counting method relative to control.
Sequence of NT-3 growth factor receptor (Homo sapiens) (Q16288 32-839 limits assumed): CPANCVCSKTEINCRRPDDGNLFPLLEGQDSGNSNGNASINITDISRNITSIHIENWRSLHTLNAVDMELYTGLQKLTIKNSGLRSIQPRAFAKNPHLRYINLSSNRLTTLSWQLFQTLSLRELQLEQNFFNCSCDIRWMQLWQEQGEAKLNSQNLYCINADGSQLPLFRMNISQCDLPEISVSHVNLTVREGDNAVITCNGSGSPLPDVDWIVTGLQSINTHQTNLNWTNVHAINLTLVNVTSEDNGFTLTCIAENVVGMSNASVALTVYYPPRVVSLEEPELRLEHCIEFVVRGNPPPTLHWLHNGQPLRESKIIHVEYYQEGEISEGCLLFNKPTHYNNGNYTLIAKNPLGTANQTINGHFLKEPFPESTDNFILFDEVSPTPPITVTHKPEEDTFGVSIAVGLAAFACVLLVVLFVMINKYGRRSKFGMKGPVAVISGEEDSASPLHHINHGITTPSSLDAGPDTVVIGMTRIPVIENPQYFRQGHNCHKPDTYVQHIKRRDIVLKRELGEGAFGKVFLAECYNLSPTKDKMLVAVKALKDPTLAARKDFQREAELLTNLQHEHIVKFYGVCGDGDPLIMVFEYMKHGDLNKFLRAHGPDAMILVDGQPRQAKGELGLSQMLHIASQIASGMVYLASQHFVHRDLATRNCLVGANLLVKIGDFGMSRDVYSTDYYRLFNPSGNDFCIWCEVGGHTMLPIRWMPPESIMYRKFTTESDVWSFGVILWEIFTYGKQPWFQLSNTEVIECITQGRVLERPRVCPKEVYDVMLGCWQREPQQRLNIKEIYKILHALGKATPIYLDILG
Test [8] deals with Dual specificity mitogen-activated protein kinase kinase 6 (Homo sapiens) (UniProt P52564). Briefly: Inhibition of recombinant human MKK6 (4 to end residues) at 1 uM using unactive SAPK2a as substrate measured after 40 mins in presence of [gamma33P]ATP by scintillation counting method relative to control.
Sequence of Dual specificity mitogen-activated protein kinase kinase 6 (Homo sapiens) (P52564 whole entry): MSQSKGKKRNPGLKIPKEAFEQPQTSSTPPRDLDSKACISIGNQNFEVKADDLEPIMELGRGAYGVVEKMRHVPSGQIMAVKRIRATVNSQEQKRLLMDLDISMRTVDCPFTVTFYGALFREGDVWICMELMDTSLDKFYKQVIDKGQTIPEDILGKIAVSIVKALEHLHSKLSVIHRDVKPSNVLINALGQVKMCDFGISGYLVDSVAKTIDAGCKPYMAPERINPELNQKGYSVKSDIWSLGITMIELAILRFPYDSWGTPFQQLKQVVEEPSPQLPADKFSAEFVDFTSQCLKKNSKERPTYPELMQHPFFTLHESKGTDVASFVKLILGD
For test [9], the target named is Inhibitor of nuclear factor kappa-B kinase subunit beta (Homo sapiens) (UniProt O14920). The test is described as follows: Inhibition of recombinant full-length human IKKbeta at 1 uM using peptide substrate measured after 40 mins in presence of [gamma33P]ATP by scintillation counting method relative to control.
For test [10], the target named is MAP kinase-interacting serine/threonine-protein kinase 2 (Homo sapiens) (UniProt Q9HBH9). The test is described as follows: Inhibition of recombinant full-length human Mnk2 at 1 uM using myelin basic protein as substrate measured after 40 mins in presence of [gamma33P]ATP by scintillation counting method relative to control.
For test [11], the species on record is Homo sapiens. Briefly: Inhibition of recombinant full-length human JNK2alpha2 S51N mutant at 1 uM using ATF2 as substrate measured after 40 mins in presence of [gamma33P]ATP by scintillation counting method relative to control.
The target of test [12] is Protein kinase C iota type (Homo sapiens) (UniProt P41743). The test is described as follows: Inhibition of recombinant full-length human PKCiota at 1 uM using ERMRPRKRQGSVRRRV as substrate measured after 40 mins in presence of [gamma33P]ATP by scintillation counting method relative to control.
Sequence of Protein kinase C iota type (Homo sapiens) (P41743 whole entry): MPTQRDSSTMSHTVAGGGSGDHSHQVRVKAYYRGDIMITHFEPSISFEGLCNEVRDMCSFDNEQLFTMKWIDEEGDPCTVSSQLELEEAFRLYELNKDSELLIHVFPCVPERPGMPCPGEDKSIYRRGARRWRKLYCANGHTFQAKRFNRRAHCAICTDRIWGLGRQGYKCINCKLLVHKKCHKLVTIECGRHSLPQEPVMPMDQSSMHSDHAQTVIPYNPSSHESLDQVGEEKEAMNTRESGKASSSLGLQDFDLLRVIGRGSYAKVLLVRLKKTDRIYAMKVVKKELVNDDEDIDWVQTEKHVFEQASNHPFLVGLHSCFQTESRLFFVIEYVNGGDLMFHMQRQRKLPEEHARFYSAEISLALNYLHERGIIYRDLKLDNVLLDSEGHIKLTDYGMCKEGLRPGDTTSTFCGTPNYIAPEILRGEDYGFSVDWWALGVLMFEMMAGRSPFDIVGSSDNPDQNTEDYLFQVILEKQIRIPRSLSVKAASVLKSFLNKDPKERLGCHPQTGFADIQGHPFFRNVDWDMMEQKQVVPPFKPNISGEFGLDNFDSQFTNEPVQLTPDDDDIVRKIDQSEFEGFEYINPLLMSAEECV
The subject of the next test is HepG2. The test is described as follows: Antiproliferative activity against human HepG2 cells assessed as inhibition of cell viability at 10 uM after 72 hrs by CCK-8 assay relative to control. The class given is functional. The note with it: HepG2, 72 h. In a few lines:
(§2)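 Single-concentration viability screen using CCK-8. Cells were seeded at 3000/well and treated for 72 h. A450 read after 1-4 h with reagent. Percent inhibition calculated against untreated control and blank wells as (Ac−As)/(Ac−Ab)×100%.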

In a further test the test system is NCI-H1299. The test is described as follows: Antitumour activity against human H1299 cells xenografted in Balb/c mouse assessed as inhibition of tumour growth at 40 mg/kg, po administered for 21 days by digital caliper method relative to control. The class given is functional. The conditions noted are these: 504 h, read-out: TGI. Put shortly:
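Female nude mice, 6-8 weeks old, injected subcutaneously with 1×10^6 H1299 cells (100 µL of a 1×10^7/mL suspension in serum-free medium). At 100-120 mm3, randomized into groups of 5. Dosed orally each day for 21 days with drug dissolved in DMSO, or with vehicle. Caliper measurements and body weight taken every other day. Volume = short²×long×0.5. Growth inhibition based on change in volume relative to vehicle. Tumours weighed at the end.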

For another test, the system named is SiHa. Briefly: Antiproliferative activity against human SiHa cells assessed as inhibition of cell viability at 500 nM after 72 hrs by CCK-8 assay relative to control. The class given is functional. Put shortly: as §2
Test [13] deals with Receptor tyrosine-protein kinase erbB-4 (Homo sapiens) (UniProt Q15303). The test is described as follows: Inhibition of recombinant human ErbB4 (706 to 991 residues) at 1 uM using poly(Glu, Tyr) 4:1 as substrate measured after 40 mins in presence of [gamma33P]ATP by scintillation counting method relative to control.
Sequence of Receptor tyrosine-protein kinase erbB-4 (Homo sapiens) (Q15303 whole entry, the tested form may be a part): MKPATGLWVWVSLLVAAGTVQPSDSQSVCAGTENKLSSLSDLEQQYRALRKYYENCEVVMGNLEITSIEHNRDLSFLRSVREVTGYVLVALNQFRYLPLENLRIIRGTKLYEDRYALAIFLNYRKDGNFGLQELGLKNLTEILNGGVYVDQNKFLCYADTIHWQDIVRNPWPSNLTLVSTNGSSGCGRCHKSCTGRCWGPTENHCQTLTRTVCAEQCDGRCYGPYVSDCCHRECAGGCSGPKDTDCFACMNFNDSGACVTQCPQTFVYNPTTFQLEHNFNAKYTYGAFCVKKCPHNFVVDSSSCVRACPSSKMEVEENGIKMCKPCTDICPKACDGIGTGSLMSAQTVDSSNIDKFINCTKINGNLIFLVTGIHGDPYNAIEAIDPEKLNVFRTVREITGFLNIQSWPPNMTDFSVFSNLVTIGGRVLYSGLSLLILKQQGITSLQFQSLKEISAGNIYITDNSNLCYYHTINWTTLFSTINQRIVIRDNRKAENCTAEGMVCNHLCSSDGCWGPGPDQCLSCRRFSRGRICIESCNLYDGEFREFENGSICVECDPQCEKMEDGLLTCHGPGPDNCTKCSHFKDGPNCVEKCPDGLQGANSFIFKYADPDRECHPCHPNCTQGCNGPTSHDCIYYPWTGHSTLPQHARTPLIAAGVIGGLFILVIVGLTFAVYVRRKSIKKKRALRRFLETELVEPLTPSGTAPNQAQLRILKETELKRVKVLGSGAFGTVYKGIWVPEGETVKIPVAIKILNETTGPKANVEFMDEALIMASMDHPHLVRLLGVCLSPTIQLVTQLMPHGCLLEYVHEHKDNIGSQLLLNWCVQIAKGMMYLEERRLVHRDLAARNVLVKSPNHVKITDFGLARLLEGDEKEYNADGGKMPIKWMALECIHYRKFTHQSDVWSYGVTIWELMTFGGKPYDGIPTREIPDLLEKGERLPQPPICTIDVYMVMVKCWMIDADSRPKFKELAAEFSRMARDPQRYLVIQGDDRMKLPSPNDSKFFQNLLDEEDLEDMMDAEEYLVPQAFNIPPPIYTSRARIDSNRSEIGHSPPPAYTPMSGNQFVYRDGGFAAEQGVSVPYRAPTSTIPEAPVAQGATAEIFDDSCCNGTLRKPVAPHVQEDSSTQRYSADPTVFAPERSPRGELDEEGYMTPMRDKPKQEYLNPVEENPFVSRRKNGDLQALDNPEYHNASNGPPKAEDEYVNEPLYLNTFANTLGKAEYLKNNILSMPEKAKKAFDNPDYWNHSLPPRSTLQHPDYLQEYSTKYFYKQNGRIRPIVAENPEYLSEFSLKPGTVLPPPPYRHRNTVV
Test [14] is filed under the species Homo sapiens. Briefly: Inhibition of recombinant human ARAF Y301D/Y302D mutant (273 to end residues) at 1 uM using myelin basic protein as substrate measured after 40 mins in presence of [gamma33P]ATP by scintillation counting method relative to control.
Test [15] deals with Cyclin-dependent kinase 5/CDK5 activator 1 (Homo sapiens) (UniProt Q00535+Q15078). Briefly: Inhibition of recombinant full-length human CDK5/p25 at 1 uM using Histone H1 as substrate measured after 40 mins in presence of [gamma33P]ATP by scintillation counting method relative to control. The class given is protein-complex assay.
Sequence of Cyclin-dependent kinase 5/CDK5 activator 1 (Homo sapiens) (Q00535 whole entry, the tested form may be a part): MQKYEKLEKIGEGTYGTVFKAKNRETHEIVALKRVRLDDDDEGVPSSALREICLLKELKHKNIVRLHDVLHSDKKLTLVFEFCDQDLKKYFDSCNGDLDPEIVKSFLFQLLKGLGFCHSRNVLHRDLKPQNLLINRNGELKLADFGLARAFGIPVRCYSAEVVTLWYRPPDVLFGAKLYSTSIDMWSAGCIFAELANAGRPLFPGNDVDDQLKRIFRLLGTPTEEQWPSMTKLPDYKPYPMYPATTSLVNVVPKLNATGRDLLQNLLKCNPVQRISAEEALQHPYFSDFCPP
Sequence of Cyclin-dependent kinase 5/CDK5 activator 1 (Homo sapiens) (Q15078 99-307 partner limits assumed): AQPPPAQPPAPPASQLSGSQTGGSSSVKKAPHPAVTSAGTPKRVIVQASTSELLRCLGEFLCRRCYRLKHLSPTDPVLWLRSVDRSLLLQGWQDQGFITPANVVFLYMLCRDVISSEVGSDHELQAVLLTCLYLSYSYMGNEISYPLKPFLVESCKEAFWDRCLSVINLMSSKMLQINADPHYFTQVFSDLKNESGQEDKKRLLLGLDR
In test [16] the target is Serine/threonine-protein kinase VRK2 (Homo sapiens) (UniProt Q86Y07). The test is described as follows: Inhibition of recombinant human VRK2 (1 to 336 residues) at 1 uM using casein as substrate measured after 40 mins in presence of [gamma33P]ATP by scintillation counting method relative to control.
Sequence of Serine/threonine-protein kinase VRK2 (Homo sapiens) (Q86Y07 whole entry, the tested form may be a part): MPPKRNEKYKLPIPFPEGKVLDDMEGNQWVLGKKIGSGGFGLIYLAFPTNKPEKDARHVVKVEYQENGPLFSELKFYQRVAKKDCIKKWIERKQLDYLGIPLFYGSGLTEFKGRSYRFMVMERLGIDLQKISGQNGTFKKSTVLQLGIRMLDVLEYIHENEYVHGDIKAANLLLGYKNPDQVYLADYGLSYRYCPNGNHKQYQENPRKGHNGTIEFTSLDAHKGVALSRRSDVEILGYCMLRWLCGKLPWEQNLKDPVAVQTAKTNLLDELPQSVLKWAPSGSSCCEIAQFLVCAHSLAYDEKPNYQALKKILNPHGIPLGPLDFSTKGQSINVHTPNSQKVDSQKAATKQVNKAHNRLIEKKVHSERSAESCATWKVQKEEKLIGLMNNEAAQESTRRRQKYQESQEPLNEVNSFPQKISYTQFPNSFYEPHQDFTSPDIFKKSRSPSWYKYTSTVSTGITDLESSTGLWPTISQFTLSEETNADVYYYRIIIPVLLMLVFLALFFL
In test [17] the target is Mitogen-activated protein kinase kinase kinase 5 (Homo sapiens) (UniProt Q99683). Briefly: Inhibition of recombinant human ASK1 (649 to 946 residues) at 1 uM using myelin basic protein as substrate measured after 40 mins in presence of [gamma33P]ATP by scintillation counting method relative to control.
The target in test [18] is Serine/threonine-protein kinase Nek3 (Homo sapiens) (UniProt P51956). Briefly: Inhibition of recombinant full-length human NEK3 at 1 uM using myelin basic protein as substrate measured after 40 mins in presence of [gamma33P]ATP by scintillation counting method relative to control.

Calls of active or inactive are those of the source. The calls are words filed in the database; no cut-off is given here.

This is an account of results in ChEMBL document CHEMBL4376814, “Novel cyclin-dependent kinase 9 (CDK9) inhibitor with suppression of cancer stemness activity against non-small-cell lung cancer” (Eur J Med Chem, 2019).

As usually defined, the inhibition is the relative decrease from the control value, in per cent.

Sequence of Ephrin type-B receptor 4 (Homo sapiens) (P54760 whole entry): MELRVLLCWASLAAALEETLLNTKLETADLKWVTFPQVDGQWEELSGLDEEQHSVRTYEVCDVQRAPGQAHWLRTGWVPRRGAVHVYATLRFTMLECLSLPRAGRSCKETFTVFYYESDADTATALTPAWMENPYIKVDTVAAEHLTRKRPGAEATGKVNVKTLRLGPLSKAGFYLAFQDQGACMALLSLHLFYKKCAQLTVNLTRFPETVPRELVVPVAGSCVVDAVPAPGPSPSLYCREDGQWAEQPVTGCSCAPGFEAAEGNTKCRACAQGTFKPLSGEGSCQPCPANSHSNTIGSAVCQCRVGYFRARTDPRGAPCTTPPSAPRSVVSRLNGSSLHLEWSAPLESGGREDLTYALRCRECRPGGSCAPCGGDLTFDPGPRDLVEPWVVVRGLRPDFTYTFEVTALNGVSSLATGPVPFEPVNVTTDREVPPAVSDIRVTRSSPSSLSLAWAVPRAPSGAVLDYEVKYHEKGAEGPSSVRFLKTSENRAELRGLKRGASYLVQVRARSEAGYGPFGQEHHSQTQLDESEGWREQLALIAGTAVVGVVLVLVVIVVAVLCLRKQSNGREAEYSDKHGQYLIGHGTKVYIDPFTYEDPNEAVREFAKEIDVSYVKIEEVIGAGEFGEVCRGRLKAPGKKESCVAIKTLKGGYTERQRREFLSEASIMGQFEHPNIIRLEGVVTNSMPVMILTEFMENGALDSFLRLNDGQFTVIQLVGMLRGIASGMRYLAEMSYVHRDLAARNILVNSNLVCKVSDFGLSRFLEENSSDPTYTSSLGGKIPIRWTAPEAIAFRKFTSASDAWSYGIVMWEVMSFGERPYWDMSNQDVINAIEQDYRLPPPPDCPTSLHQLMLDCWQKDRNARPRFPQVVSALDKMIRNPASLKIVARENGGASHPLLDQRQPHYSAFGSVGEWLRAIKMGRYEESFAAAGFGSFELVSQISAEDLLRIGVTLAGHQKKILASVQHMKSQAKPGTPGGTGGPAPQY

For the compound `CN(C)C(=O)c1cc2cnc(Nc3ccc(NC(=O)CCCCCCCN=C=S)cc3)nc2n1C1CCCC1`, the inhibition is 12% in test [1]; -3% in test [2]; 48% in [3]; 76% in [4]; -4% in test [5]; 45% in test [6]. Further, the inhibition was 80% in test [7]; 30% in test [8]; -1% in test [9]; 68% in test [10]; 40% in the test listed under Homo sapiens [11]; -4% in test [12]. For the same compound, the inhibition in [13] was 24%; in the test filed under Homo sapiens [14], -1%; in [15] it was 63%; in test [16] it was 0%; in test [17] it was -7%; in test [18], 19%. Besides, the outcome with A549 was Active. Further, in the test on HepG2, the inhibition at 10 µM was 76%. Further, the inhibition in vivo at 40 mg/kg in the test with NCI-H1299 turned out to be 89.7%. In the test on SiHa, the inhibition at 0.5 µM was 11%.
